Source: publication PMC7067668 (Journal of biological inorganic chemistry : JBIC : a …, 2019)
Starred links: 1 amine or outer side, 2 acyl side, 3 side chain; linkers in the order of their positions; H or OH if unused. Non-standard residues stand in square brackets, D forms with d. Residues, ends and D or L forms follow the SMILES beside them. *: point of attachment. NOTA(2S-Bn(4-NHCS)) = O=C(O)CN1CCN(CC(=O)O)C[C@H](Cc2ccc(NC(=S)*)cc2)N(CC(=O)O)CC1; NH(CH2CH2O)4CH2CO = O=C(COCCOCCOCCOCCN[*:1])[*:2]; Acryloyl(3-(3-pyridyl),E) = O=C(/C=C/c1cccnc1)*; X1 = O=C(Cc1ccc(N[*:1])cc1)[*:2]; Aad = N[C@@H](CCCC(=O)O)C(=O)O; NH(2-Me-phenyl) = Cc1ccccc1N*; Ac6c = NC1(C(=O)O)CCCCC1; CO = O=C([*:1])[*:2]

Experiments:
[1] = tested on: B16F10 cells; test: Cell uptake and internalization; assay type: cell-based, mouse; details: co-incubation with 10 μg unlabeled LLP2A-PEG4 per well, n = 3
Summary of the method: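 Radiotracer uptake in B16F10 cells, grown in DMEM with 10% FBS at 37°C, 5% CO2, seeded at 200,000 cells/well 24 h before. Cells were rinsed with HBSS, then given DMEM with 0.1% BSA and 1 mM Mn²⁺ plus ~74 kBq/well Al¹⁸F- or ⁶⁸Ga-labeled test compound, with or without 10 μg/well unlabeled peptide. Sampling was at 0.5, 1, 2 h (⁶⁸Ga) or up to 4 h (¹⁸F). Cells were PBS-washed and gamma-counted.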

[2] = tested on: mice bearing B16F10 xenografts; test: Ex vivo biodistribution; assay type: in vivo, mouse; details: n = 5; for liver uptake: i.v. 5.5–7.4 MBq (100–200 pmol)
Summary of the method: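 Female C57BL/6 mice (four weeks old) carried subcutaneous right-shoulder B16F10 grafts (one million cells in PBS). Radiolabeled test compound was injected intravenously at 5.5–7.4 MBq (100–200 pmol), with or without 100 μg unlabeled peptide. Mice were sacrificed at 0.5, 1, 2 h p.i. (4 h for the ¹⁸F tracer). Organs and tumor were weighed and gamma-counted, expressed as %ID/g, n = 5.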

[3] = tested on: B16F10 xenografts; test: Micro-PET imaging, B16F10 xenografts; assay type: in vivo, mouse; details: co-injection of 100 μg unlabeled LLP2A-PEG4; 4 mice per group
Summary of the method: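 Female C57BL/6 mice bore subcutaneous right-shoulder B16F10 grafts (one million cells). They received intravenous Al¹⁸F- or ⁶⁸Ga-labeled test compound, 5.5–7.4 MBq (100–200 pmol), co-injected with 100 μg unlabeled peptide. Static small-animal PET was acquired under 2% isoflurane at 0.5, 1, 2 h p.i. (plus 4 h for ¹⁸F).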

[4] = tested on: A375 xenografts; test: Micro-PET imaging, VLA-4-negative A375 xenografts; assay type: in vivo, mouse; details: BALB/c nude mice, 0.5 h, 1 h, 2 h p.i., 5.5–7.4 MBq
Summary of the method: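 Female BALB/c nude mice carried subcutaneous right-shoulder A375 (VLA-4-negative) grafts of one million cells in PBS. ⁶⁸Ga-labeled test compound was injected intravenously at 5.5–7.4 MBq (100–200 pmol). Static small-animal PET was acquired under 2% isoflurane anesthesia at 0.5, 1 and 2 h p.i.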

Cc1ccccc1NC(=O)Nc1ccc(CC(=O)N[C@@H](CCCCNC(=O)/C=C/c2cccnc2)C(=O)N[C@@H](CCCC(=O)O)C(=O)NC2(C(=O)NCCOCCOCCOCCOCC(=O)N[C@@H](CCCCNC(=S)Nc3ccc(C[C@H]4CN(CC(=O)O)CCN(CC(=O)O)CCN4CC(=O)O)cc3)C(N)=O)CCCCC2)cc1 [^68Ga-NOTA-PEG4-LLP2A, metal not drawn] ({NH(2-Me-phenyl)-CO}-[X1]K(Acryloyl(3-(3-pyridyl),E))[Aad][Ac6c][NH(CH2CH2O)4CH2CO]K(NOTA(2S-Bn(4-NHCS)))-NH2)
reduction of cell uptake by blocking dose [1]: 79.2% | bone uptake ([2]; 0.5 h p.i., B16F10 tumor mice): 5.75 ± 2.04 %ID/g | tumor uptake ([2]; 0.5 h p.i.): 6.77 ± 1.77 %ID/g | liver uptake ([2]; 1 h p.i., B16F10 tumor mice): 15.3 ± 1.7 %ID/g | tumor-to-blood ratio ([2]; 1 h p.i.): 3.3 ± 0.5 | colon uptake ([2]; 2 h p.i., B16F10 tumor mice): 2.1 ± 0.2 %ID/g | kidney uptake ([2]; 2 h p.i., B16F10 tumor mice): 4.5 ± 0.3 %ID/g | liver uptake ([2]; 2 h p.i., B16F10 tumor mice): 8.0 ± 0.8 %ID/g | tumor-to-blood ratio ([2]; 2 h p.i.): 7.3 ± 0.6 | activity accumulation in B16F10 xenografts with blocking agent (PET) [3]: significantly reduced | accumulation in VLA-4-negative A375 xenografts (PET) [4]: did not show specific accumulation

Cc1ccccc1NC(=O)Nc1ccc(CC(=O)N[C@@H](CCCCNC(=O)/C=C/c2cccnc2)C(=O)N[C@@H](CCCC(=O)O)C(=O)NC2(C(=O)NCCOCCOCCOCCOCC(=O)N[C@@H](CCCCNC(=S)Nc3ccc(C[C@H]4CN(CC(=O)O)CCN(CC(=O)O)CCN4CC(=O)O)cc3)C(N)=O)CCCCC2)cc1 [Al^18F-NOTA-PEG4-LLP2A] ({NH(2-Me-phenyl)-CO}-[X1]K(Acryloyl(3-(3-pyridyl),E))[Aad][Ac6c][NH(CH2CH2O)4CH2CO]K(NOTA(2S-Bn(4-NHCS)))-NH2)
reduction of cell uptake by blocking dose [1]: 61.7% | activity accumulation in B16F10 xenografts with blocking agent (PET) [3]: significantly reduced
